Key:
[1] = tested on: P388; experiment: Cytotoxicity against mouse P388 cells; assay type: functional, cell-based
[2] = tested on: Saccharomyces cerevisiae; experiment: DNA damaging activity against RS322YK rad52 DNA repair gene deficient Saccharomyces cerevisiae mutant assessed as drug level required to produce 12 mm zone of inhibition after 48 hrs; assay type: functional
Summary of the method: (§1)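 Yeast agar-well diffusion: strain plated on YPD agar (7 mm layer); 6 mm wells cut with cork borer; sample dissolved in DMSO-MeOH (1:1), 100 μl per well. Plates read after 48 h at 30°. IC12 = concentration (μg/ml) giving a 12 mm inhibition zone, taken from dose-response curves by linear regression (log dose as Y, zone size as X).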

[3] = tested on: Saccharomyces cerevisiae; experiment: DNA damaging activity against RS188N rad DNA repair gene expressing wild type Saccharomyces cerevisiae assessed as drug level required to produce 12 mm zone of inhibition after 48 hrs; assay type: functional; summary of the method: as §1
[4] = tested on: Saccharomyces cerevisiae; experiment: DNA damaging activity against RS167N rad6 DNA repair gene deficient Saccharomyces cerevisiae mutant assessed as drug level required to produce 12 mm zone of inhibition after 48 hrs; assay type: functional; summary of the method: as §1

C=C(CC[C@@H](C)[C@H]1CC[C@H]2[C@@H]3[C@H](O)C=C4C[C@@H](O)CC[C@]4(C)[C@H]3CC[C@]12C)C(C)C
IC50 [1]: 4.3 µM
IC12 [2]: 8 µg/mL
IC12 [3]: > 1500 µg/mL
IC12 [4]: 12 µg/mL

COC1=C(N)C(=O)c2nc(-c3nc(C(=O)O)c(C)c(-c4ccc(OC)c(OC)c4O)c3N)ccc2C1=O [STREPTONIGRIN]
IC12 [2]: 0.4 µg/mL
IC12 [4]: 2.4 µg/mL

CC(C)C1(CC[C@@H](C)[C@H]2CC[C@H]3[C@@H]4[C@H](O)C=C5C[C@@H](O)CC[C@]5(C)[C@H]4CC[C@]23C)CO1 (stereo partly drawn)
IC12 [2]: 0.4 µg/mL
IC12 [3]: > 50 µg/mL
IC12 [4]: 6 µg/mL

CC[C@@]1(O)C(=O)OCc2c1cc1n(c2=O)Cc2cc3ccccc3nc2-1 [CAMPTOTHECIN]
IC12 [2]: 0.6 µg/mL
IC12 [4]: 8.7 µg/mL

CC(C)C(O)(CO)CC[C@@H](C)[C@H]1CC[C@H]2[C@@H]3[C@H](O)C=C4C[C@@H](O)CC[C@]4(C)[C@H]3CC[C@]12C (stereo partly drawn)
IC12 [2]: 1 µg/mL
IC12 [3]: > 100 µg/mL

From ChEMBL document CHEMBL1150057, “Bioactive ergost-5-ene-3 beta, 7 alpha-diol derivatives from Pseudobersama mossambicensis” (J Nat Prod, 1992)
